According to the array DNA melting data of Ke et al. (doi:10.1101/2024.01.08.574731):

How the values were obtained:
[1] = folding enthalpy; higher = less favourable; fluorescence melt of hairpins on a sequencing array, two-state fit; settings: sodium 0.088 M
In short: (§1)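 In 50 mM Na-HEPES pH 8.0 containing 25 mM NaCl, hairpins from the library on a sequenced MiSeq flow cell were imaged for Cy3 fluorescence at 2.5 °C steps up to 60 °C, with Cy3 and quencher oligos annealed. After normalisation to pre-quench Cy3 and to control constructs, two-state fits with bootstrapping gave melting temperature and folding enthalpy. Four replicates were combined by inverse-variance weighting, and fitted temperatures were shifted up by 9.35 °C to match UV melts.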

[2] = melting temperature; fluorescence melt of hairpins on a sequencing array, two-state fit, raised by 9.35 °C to match UV melts; settings: sodium 0.088 M
In short: as §1

Sequence	folding enthalpy [1]	Tm [2]
GCGCGCGAAAGCGCACGC ((((((....)))..)))	-11.7 kcal/mol	67 °C
GATCTGCCCCCAGATC ((((((....))))))	-34.5 kcal/mol	48.3 °C
GCATAAGAAATTATGC ((((((....))))))	-28.6 kcal/mol	46.3 °C
GGCAGCGAAAGCTAAGCC ((((((....)))..)))	-25.2 kcal/mol	55.6 °C
GGCCTGGCGAAAGCCGCC (((..(((....))))))	-15.5 kcal/mol	48.7 °C
CGAACGGAAACGTGGTCG ((((((....)))..)))	-12.7 kcal/mol	32.7 °C
GGGCTGGGAAACCGGCCC ((((.((....)).))))	-29.2 kcal/mol	67.2 °C
GCGTGTTCACGC ((((....))))	-29 kcal/mol	59.5 °C
GGCCAGGGAAACCCGGCC ((((.((....)).))))	-40.9 kcal/mol	62.1 °C
GGTCCGGGAAACCGAACC (((.(((....))).)))	-29.1 kcal/mol	46.8 °C
GAAATTGGAAACGATTTC (((((.(....).)))))	-30.1 kcal/mol	37.6 °C
GGTTTGCGAAAGCAGACC (((.(((....))).)))	-34.8 kcal/mol	59.5 °C
GGGAGCCGAAAGGCCCCC (((.(((....))).)))	-21.3 kcal/mol	65.9 °C
GATCTCGCTGAGATC ((((((...))))))	-43.6 kcal/mol	53.8 °C
GATCGTATTGACGATC ((((((....))))))	-22.8 kcal/mol	55 °C
GCTTTGCGAAAGCTTAGC (((..((....))..)))	-16.7 kcal/mol	55.2 °C
CGGGCGGAAACGCTACCG ((((((....)))..)))	-24.3 kcal/mol	45.8 °C
GCTGGGCGAAAGCTGAGC (((..((....))..)))	-21 kcal/mol	49.3 °C
GTGGCTGGAAACAGCTGC (..((((....))))..)	-15.6 kcal/mol	47.4 °C
GCGCCGCGAAAGCGATGC ((..(((....)))..))	-19.4 kcal/mol	60.8 °C
GCGTGCATACGC ((((....))))	-24.6 kcal/mol	68.7 °C
GGTGGCCGAAAGGCTACC (((.(((....))).)))	-29.6 kcal/mol	67.3 °C
GCCCTCGGAAACGGGGGC ((((.((....)).))))	-32.7 kcal/mol	66.9 °C
GCTTCTGAAAAGAAGC ((((((....))))))	-31.9 kcal/mol	60 °C

Sequence	folding enthalpy [1]	Tm [2]
GTGGACGAAAGTCTTCAC ((((((....)))..)))	-12.8 kcal/mol	32.4 °C
GGAGGCGAAAGCCCTCC ((((((....))).)))	-18.1 kcal/mol	61.1 °C
GCTGATCGAAAGATGAGC (((.(((....))).)))	-32.2 kcal/mol	48 °C
GCTTAAGAAATTAAGC ((((((....))))))	-26.4 kcal/mol	43.5 °C
GGCGACGGAAACATCGCC (((((.(....).)))))	-42.6 kcal/mol	55.4 °C
GCTCGCACGAAAGTGAGC (((..(((....))))))	-21.2 kcal/mol	49.6 °C
GCGAAGCATCGC ((((....))))	-8.14 kcal/mol	59.5 °C
GCTTGGGGAAACCTAGGC ((.(.((....)).).))	-23.5 kcal/mol	32.3 °C
GCGTCCGAAAGGACCCGC ((((((....)))..)))	-11.4 kcal/mol	44.4 °C
GACTCCGGAAACGGAGCC (.(((((....))))).)	-13.6 kcal/mol	50.5 °C
GCGTACGAAAGTATCGC ((((((....))).)))	-39.6 kcal/mol	53.4 °C
GTGTTTGGAAACAGACAC ((((.((....)).))))	-36 kcal/mol	44.1 °C
GCATCCGAAAGGATTTGC ((((((....)))..)))	-18.5 kcal/mol	43.9 °C
GCAAGCGAAAGCTCATGC ((((((....)))..)))	-12.5 kcal/mol	35.2 °C
GTCACTGAAAAGTGAC ((((((....))))))	-33.2 kcal/mol	63.3 °C
GACTTCGAAAGAAGTC ((((((....))))))	-38.8 kcal/mol	62 °C
GATCAGTATCCTGATC ((((((....))))))	-33.3 kcal/mol	48.7 °C
GCCGCGCGAAAGCGGTGC ((..(((....)))..))	-16.2 kcal/mol	58 °C
GCGACCTCTCGC ((((....))))	-18.6 kcal/mol	46.9 °C
GCGGGGCGAAAGCGGCGC (((..((....))..)))	-34.7 kcal/mol	66.8 °C
GTAGACACGAAAGTGTAC (((..(((....))))))	-10.5 kcal/mol	32 °C
GAACGGCGAAAGCCTTTC (((.(((....))).)))	-18 kcal/mol	39.7 °C
CGCATCGGAAACGAGCG (((.(((....))))))	-31.8 kcal/mol	49.5 °C
GATCGAATGTTCGATC ((((((....))))))	-42.5 kcal/mol	52.5 °C

Sequence	folding enthalpy [1]	Tm [2]
AGAAACCGAAAGGCTTCT ((((.((....)).))))	-28.4 kcal/mol	40.9 °C
GCCGAAGGAAACTTCAGC ((.((((....)))).))	-11.7 kcal/mol	32.9 °C
GTTTAACCGAAAGGTAAC (((..(((....))))))	-10.4 kcal/mol	29.7 °C
GTTGCCGAAAGGCTCAAC ((((((....)))..)))	-7.95 kcal/mol	29.8 °C
GCAGAGCGAAAGCCCGGC ((.(.((....)).).))	-17.9 kcal/mol	44.8 °C
GCGAGGTTCGC ((((...))))	-16.3 kcal/mol	48.7 °C
GATCCAGATGTGGATC ((((((....))))))	-35.4 kcal/mol	51.1 °C
GATCAAGATTTTGATC ((((((....))))))	-28.5 kcal/mol	44.5 °C
GTTTAGGGAAACTTGAAC (((.(.(....).).)))	-13 kcal/mol	34.1 °C
GCCCTGGCGAAAGCCGGC (((..(((....))))))	-11.1 kcal/mol	52 °C
GCGTTGCAACGC ((((....))))	-33.5 kcal/mol	59 °C
GGAGTTGGAAACAACTTC (.(((((....))))).)	-31.1 kcal/mol	47.5 °C
GGTGCTCGAAAGAGTACC (((.(((....))).)))	-45.9 kcal/mol	60 °C
GGCTGCGAAAGCAATGCC ((((((....)))..)))	-22 kcal/mol	55 °C
GATCCCCATGGGGATC ((((((....))))))	-39.7 kcal/mol	67.7 °C
GGAAATACGAAAGTATCC (((..(((....))))))	-11.3 kcal/mol	30.8 °C
CAACTGAAAAGTTG (((((....)))))	-22.1 kcal/mol	46.2 °C
CCCAAGAAATTGGG (((((....)))))	-17.3 kcal/mol	45.3 °C
GGTAGCGAAAGCTTCACC ((((((....)))..)))	-13.8 kcal/mol	34.4 °C
GAATCCGGAAACAGATTC (((((.(....).)))))	-19.5 kcal/mol	31.3 °C
CGGACGCGGAAACGCCCG (((..(((....))))))	-25.3 kcal/mol	48.8 °C
GTCATTCGAAAGAAGGAC (((.(((....))).)))	-42.5 kcal/mol	51.9 °C
GCATCCGAAAGGAATGC ((((((....))).)))	-32.3 kcal/mol	55.4 °C
GATCGACCTGTCGATC ((((((....))))))	-40.3 kcal/mol	65 °C

Sequence	folding enthalpy [1]	Tm [2]
GCGAAATTCGC ((((...))))	-18.2 kcal/mol	43.1 °C
GGTTCCACGAAAGTGACC (((..(((....))))))	-15.1 kcal/mol	31.6 °C
GGGGCCACGAAAGTGCCC (((..(((....))))))	-26.2 kcal/mol	60 °C
GCCCAGCGAAAGCTACGC ((..(((....)))..))	-5.73 kcal/mol	30.2 °C
GTGGCTACGAAAGTACAC (((..(((....))))))	-11.3 kcal/mol	32.9 °C
GCAAGTGGAAACACTCGC ((.((((....)))).))	-25.4 kcal/mol	44.3 °C
GGAAGCACGAAAGTGTCC (((..(((....))))))	-13.1 kcal/mol	31.5 °C
GGAGGGACGAAAGTCTCC (((..(((....))))))	-13.4 kcal/mol	39.2 °C
GCAGACGAAAGTCTCTGC ((((((....)))..)))	-14.8 kcal/mol	44.1 °C
GCAGCTGGAAACAGCCGC ((.((((....)))).))	-29.3 kcal/mol	50.6 °C
GAGGCCGAAAGGCCACTC ((((((....)))..)))	-10.2 kcal/mol	60.4 °C
GCAGTCGAAAGACTGTGC ((((((....)))..)))	-18.3 kcal/mol	55.3 °C
GCGTGAGCGAAAGCTCGC (((..(((....))))))	-10.4 kcal/mol	53 °C
GCTGGGCGAAAGCCCCGC ((.((((....)))).))	-16.1 kcal/mol	58.5 °C
GATAGGGAAACCTATC ((((((....))))))	-34.7 kcal/mol	47.6 °C
GTTAACCGAAAGGTCAAC (((.(((....))).)))	-20.5 kcal/mol	37.7 °C
GATACGCGAAAGCGGATC (((.(((....))).)))	-29.3 kcal/mol	66 °C
GTACGTGGAAACACGCAC ((.((((....)))).))	-17.2 kcal/mol	47.3 °C
GGGTAGCGAAAGCTCCCC (((.(((....))).)))	-28 kcal/mol	55.1 °C
GATCTCCAGGGAGATC ((((((....))))))	-36.5 kcal/mol	55 °C
GTTATGTCGAAAGACAAC (((..(((....))))))	-10.6 kcal/mol	28.5 °C
